Results from different studies.
Compare with care: the assays were run in different laboratories.
Target: cGMP-dependent protein kinase 1 (PRKG1, Homo sapiens, UniProt Q13976)
One construct used (Q13976 1-671): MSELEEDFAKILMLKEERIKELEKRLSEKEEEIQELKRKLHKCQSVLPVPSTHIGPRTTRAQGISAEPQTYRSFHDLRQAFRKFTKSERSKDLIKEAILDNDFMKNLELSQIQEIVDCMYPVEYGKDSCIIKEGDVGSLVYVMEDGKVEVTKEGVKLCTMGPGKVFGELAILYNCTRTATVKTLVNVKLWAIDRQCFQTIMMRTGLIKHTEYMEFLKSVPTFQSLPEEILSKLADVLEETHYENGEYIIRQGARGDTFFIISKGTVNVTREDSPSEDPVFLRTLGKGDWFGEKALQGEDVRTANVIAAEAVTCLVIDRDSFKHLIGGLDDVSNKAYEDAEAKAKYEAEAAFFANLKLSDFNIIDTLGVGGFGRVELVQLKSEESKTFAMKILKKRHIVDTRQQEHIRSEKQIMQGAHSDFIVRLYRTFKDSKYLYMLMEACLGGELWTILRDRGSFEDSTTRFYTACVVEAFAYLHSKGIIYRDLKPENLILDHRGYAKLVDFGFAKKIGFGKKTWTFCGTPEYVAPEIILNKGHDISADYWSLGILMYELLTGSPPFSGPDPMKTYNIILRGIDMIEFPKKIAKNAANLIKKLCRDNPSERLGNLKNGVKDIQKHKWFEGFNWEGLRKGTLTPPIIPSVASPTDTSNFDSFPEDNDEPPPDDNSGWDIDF

| Structure (SMILES) | effect on | mode | method | tested at | quantity | result |
| --- | --- | --- | --- | --- | --- | --- |
| O=C(Nc1cccnn1)N1CCC(=Cc2cccc(Oc3ccc(C(F)(F)F)cn3)c2)CC1 | cell-free assay |  | competition with immobilised ligand | 1 µM | remaining binding | 100% |
| Nc1ncnc2occ(-c3ccc(NC(=O)Nc4cc(C(F)(F)F)ccc4F)cc3)c12 | cell-free assay | inhibitor |  | 20 µM | remaining signal | 87% |
| Cc1cnc(NC2CCOCC2)nc1-n1cnc(C(=O)NC(CN)c2cc(F)cc(Cl)c2)c1 (stereo not shown) | enzyme activity | inhibitor | radiometric | 1 µM | remaining activity | 100% |
| CC(C)(C)c1nc2c(s1)c1nc(N)ncc1c1ccc(NS(=O)(=O)c3c(F)cccc3F)c(F)c12 | enzyme activity | inhibitor | radiometric | 1 µM | remaining activity | 99% |
| CCOc1cc(-c2nncn2C)ccc1Nc1ncc2cc(C)nc(NCC(C)(C)C)c2n1 | enzyme activity | inhibitor | FRET | 1 µM | inhibition | < 15% |
| Cn1nc(C(=O)NCc2ccc(C(=O)O)cc2)cc1-c1ccc2[nH]ccc2c1 | cell-free assay |  | competition with immobilised ligand | 0.1 µM | remaining binding | 100% |
| COc1cc2ncnc(Nc3ccc(Oc4ccccc4)cc3C)c2cc1OC | enzyme activity | inhibitor |  | 1 µM | inhibition | 1% |
| c1ccc(N2CCN(Cc3nc4ccccc4[nH]3)CC2)nc1 | binding |  | competition with immobilised ligand | 1 µM | remaining binding | 100% |
| Cc1ccc(NC(=O)c2ccc(C)c(C(F)(F)F)c2)cc1C#Cc1nn(C2CCC(O)CC2)c2ncnc(N)c12 (stereo not shown) | cell-free assay |  |  | 10 µM | remaining signal | 118% |
| Cn1cnc(Br)c1C1=CN(c2ncnc3[nH]cnc23)CCS1 | enzyme activity | inhibitor | radiometric | 50 nM | inhibition | 72.1% |
| CNC(=O)c1cc(Oc2ccc(NC(=O)Nc3ccc(Cl)c(C(F)(F)F)c3)cc2)ccn1 | enzyme activity | inhibitor |  | 0.3 µM | inhibition | -10% |
| Cc1ccc(C(=O)NCc2ccsc2)cc1C#Cc1cn(C(C)C)c2ncnc(N)c12 | enzyme activity | inhibitor |  | 1 µM | activity vs control | 87% |
| Cc1nc(C2CCN(C(=O)c3ccc(OC(F)(F)F)cc3N)CC2)c2ncc(N3CCN(C)CC3)cc2n1 | cell-free assay |  | competition with immobilised ligand | 1 µM | remaining binding | 100% |
| Cc1cc(NC(=O)c2cccc3cc(-c4cccc5[nH]nc(N)c45)ccc23)ccc1F | enzyme activity | inhibitor |  | 0.1 µM | activity vs control | 122% |
| CN(C)c1ncnc(-c2ccc3nc(Nc4cc(CN5CCN(C(=O)CC(F)(F)F)CC5)ccn4)[nH]c3c2)c1Cl | cell-free assay |  | competition with immobilised ligand | 1 µM | remaining binding | 94% |
| CCCOc1ccc(OC)c(F)c1C(=O)c1ccc(C(=O)N[C@@H]2CNC[C@H]2NC(=O)c2ccc3[nH]ncc3c2)cc1 | enzyme activity | inhibitor |  | 0.75 µM | remaining activity | 0% |
